Values after ≈ are worked out from the molar mass of the structure shown.
Legend:
Format in all cases: functional
[1] = system: Aspergillus niger; test: Antifungal activity against Aspergillus niger NCIM 545 after 48 hrs by agar cup plate method
Summary of the method: (§1)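 Fungal zone-of-inhibition test in Czapek Dox medium by the agar cup method, with compounds dissolved in DMF and griseofulvin in DMF as the reference. Plates were incubated at 28 ± 0.5 °C for 48 h. Activity was taken as the diameter of the zone of inhibited growth around the cup.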

[2] = system: Aspergillus niger; test: Antifungal activity against Aspergillus niger NCIM 545 after 24 hrs by cup plate method; conditions: NCIM 545, 24 h
Summary of the method: (§2)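 Cup-plate MIC on Mueller Hinton agar plates containing the compound at 0 (control), 1, 2, 3, 5, 10, 15, 20, 30 and 40 (unit unclear), with compounds dissolved in DMF. Plates were read after 24 h and incubated further up to 72 h where needed. MIC is the lowest concentration giving no visible macroscopic growth.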

[3] = system: Bacillus subtilis; test: Antibacterial activity against Bacillus subtilis NCIM 2250 after 24 hrs by cup plate method; conditions: NCIM 2250, 24 h; summary of the method: as §2
[4] = system: Bacillus subtilis; test: Antibacterial activity against Bacillus subtilis NCIM 2250 after 48 hrs by agar cup plate method
Summary of the method: (§3)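 Agar cup plate zone-of-inhibition assay on Mueller Hinton agar, with compounds dissolved in DMF and streptomycin in DMF as the reference. Plates were incubated at 37 ± 0.5 °C for 48 h. Inhibition was scored as the diameter of the growth-free zone around the cup.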

[5] = system: Candida albicans; test: Antifungal activity against Candida albicans MTCC 277 after 24 hrs by cup plate method; conditions: MTCC 277, 24 h; summary of the method: as §2
[6] = system: Candida albicans; test: Antifungal activity against Candida albicans MTCC 277 after 48 hrs by agar cup plate method; summary of the method: as §1
[7] = system: Escherichia coli; test: Antibacterial activity against Escherichia coli ATCC 25922 after 48 hrs by agar cup plate method; summary of the method: as §3
[8] = system: Escherichia coli; test: Antibacterial activity against Escherichia coli ATCC 25922 after 24 hrs by cup plate method; conditions: ATCC 25922, 24 h; summary of the method: as §2

Row | SMILES | diameter of the inhibition zone (DIZ) [1] [mm] | MIC [2] [µg/mL] | MIC [3] [µg/mL] | diameter of the inhibition zone (DIZ) [4] [mm] | MIC [5] [µg/mL] | diameter of the inhibition zone (DIZ) [6] [mm] | diameter of the inhibition zone (DIZ) [7] [mm] | MIC [8] [µg/mL]
1 | CCOP(=O)(OCC)C(OC(C)=O)c1cc2cc(C)ccc2n2nnnc12 (stereo unspecified) | 14.1 | 10 (≈ 25.5 µM) | 10 (≈ 25.5 µM) | 12 | 10 (≈ 25.5 µM) | 13.1 | 11.4 | 15 (≈ 38.2 µM)
2 | CCOP(=O)(OCC)C(OC(C)=O)c1cc2cccc(C)c2n2nnnc12 (stereo unspecified) | 12.2 | 15 (≈ 38.2 µM) | 20 (≈ 51 µM) | 13.1 | 10 (≈ 25.5 µM) | 12.2 | 13.4 | 10 (≈ 25.5 µM)
3 | CCOP(=O)(OCC)C(OC(C)=O)c1cc2ccc(C)cc2n2nnnc12 (stereo unspecified) | 15.2 | 10 (≈ 25.5 µM) | 10 (≈ 25.5 µM) | 14.1 | 10 (≈ 25.5 µM) | 13.4 | 13.2 | 15 (≈ 38.2 µM)
4 | CN[C@@H]1[C@H](O[C@H]2[C@H](O[C@H]3[C@H](O)[C@@H](O)[C@H](N=C(N)N)[C@@H](O)[C@@H]3N=C(N)N)O[C@@H](C)[C@]2(O)C=O)O[C@@H](CO)[C@H](O)[C@H]1O [STREPTOMYCIN] |  |  | 5 (≈ 8.6 µM) | 16.4 |  |  | 16.2 | 5 (≈ 8.6 µM)
5 | CCOP(=O)(OCC)C(O)c1cc2cc(OC)ccc2n2nnnc12 (stereo unspecified) | 12.2 | 15 (≈ 40.9 µM) | 10 (≈ 27.3 µM) | 12.4 | 10 (≈ 27.3 µM) | 14.1 | 13.3 | 15 (≈ 40.9 µM)
6 | CCOP(=O)(OCC)C(OC(C)=O)c1cc2cc(OC)ccc2n2nnnc12 (stereo unspecified) | 14.2 | 10 (≈ 24.5 µM) | 10 (≈ 24.5 µM) | 13.2 | 10 (≈ 24.5 µM) | 13.4 | 12.4 | 10 (≈ 24.5 µM)
7 | CCOP(=O)(OCC)C(OC(C)=O)c1cc2ccc(OC)cc2n2nnnc12 (stereo unspecified) | 12.5 | 25 (≈ 61.2 µM) | 10 (≈ 24.5 µM) | 12.5 | 10 (≈ 24.5 µM) | 13.8 | 11.1 | 15 (≈ 36.7 µM)
8 | CCOc1ccc2c(c1)cc(C(OC(C)=O)P(=O)(OCC)OCC)c1nnnn12 (stereo unspecified) | 14.5 | 10 (≈ 23.7 µM) | 10 (≈ 23.7 µM) | 12.1 | 10 (≈ 23.7 µM) | 14.1 | 13.8 | 10 (≈ 23.7 µM)
9 | CCOP(=O)(OCC)C(O)c1cc2ccc(C)cc2n2nnnc12 (stereo unspecified) | 13.2 | 15 (≈ 42.8 µM) | 10 (≈ 28.5 µM) | 13.6 | 10 (≈ 28.5 µM) | 13.8 | 12 | 15 (≈ 42.8 µM)
10 | CCOP(=O)(OCC)C(OC(C)=O)c1cc2ccccc2n2nnnc12 (stereo unspecified) | 13.4 | 20 (≈ 52.9 µM) | 15 (≈ 39.6 µM) | 11.2 | 10 (≈ 26.4 µM) | 14.2 | 12.5 | 10 (≈ 26.4 µM)
